Hits are enriched below; roughly 2.6% of the tested compounds scored in any of these assays.
Rad51 HR inh = blocks human Rad51 in homologous recombination | hRad51 DNA strand exchange, fluorescence dequenching | Q06609 | inhibition, % at 10 µM | hit rate 0.085% among 200,000 | AID 1385;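 active = inhibition above 40% at the single screening dose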;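 also: 0% = DMSO control wells and 100% = blanks with heterologous ssDNA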
Target sequence (Q06609 whole entry, looked up): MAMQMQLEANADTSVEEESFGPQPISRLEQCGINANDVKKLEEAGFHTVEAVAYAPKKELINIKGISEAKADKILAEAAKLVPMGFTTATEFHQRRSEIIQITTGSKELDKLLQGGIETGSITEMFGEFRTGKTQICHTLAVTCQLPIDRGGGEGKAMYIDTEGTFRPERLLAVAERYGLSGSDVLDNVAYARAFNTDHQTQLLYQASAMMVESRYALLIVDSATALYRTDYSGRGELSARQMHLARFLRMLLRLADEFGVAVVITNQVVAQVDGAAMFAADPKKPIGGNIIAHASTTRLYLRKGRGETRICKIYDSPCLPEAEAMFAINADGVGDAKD
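material = hRad51 filaments on single-stranded DNA | timing = filaments 15 min 37 °C, then compound 30 min | signal = FRET fluorescence dequenching, excitation 485 nm, emission 520 nm | benchmarks = control wells and blank wells on each plate | evaluation = percent inhibition relative to plate controls and blanks | compound = 10 µM final, single point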
CHT PAM = human CHT allosteric activation; B-score at 10 µM; Q9GZV3; hit rate 0.49% among 310,000; CHT-expressing cells, membrane potential dye, choline EC20; hits give high values; LV-AA mutant CHT in HEK293 cells;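 active = initial fluorescence not abnormally high and integrated response B-score, plate-corrected, over 3 SD above library mean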
CHT inh = inhibits the human high affinity choline transporter; CHT-expressing cells, membrane potential dye, choline response; hits give low values; B-score at 10 µM; hit rate 0.86% among 310,000; AID 488975;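 active = B-score over 3 SD under the library average, and starting fluorescence ratio not unusually high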;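 also: choline stimulus applied at its EC90 after an EC20 pre-addition; B-score computed on integrated fluorescence ratio after choline addition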
Cl transport mod = KCC2 (human) Cl- transport modulation | B-score of Tl+ flux slope (higher = more flux/activation; lower = inhibition) at 10 µM | Q9H2X9 | AID 1456 | KCC2 cells, thallium flux FluoZin-2 fluorescence | hit rate 2.2% among 190,000;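 active = thallium flux slope and its plate-corrected score both differing from the plate sample mean at a set confidence after two filtering rounds, in either direction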;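 also: slope of fluorescence scaled to starting intensity during 10 to 20 s after thallium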
The depositor's hits bear a star; i = inactive; . = not tested or not shown.

SMILES | Rad51 HR inh | CHT PAM | CHT inh | Cl transport mod
COC(=O)c1ccc2c(c1)C(C)(C)C(/C=C/c1ccccc1O)=[N+]2C | -3.0 | 7.22* | i | -1.3
O=C(Nc1nnc(-c2cc(Cl)ccc2Cl)o1)c1ccco1 | . | i | i | .
CN(C(=O)COC(=O)c1ccccc1SCC(=O)NC1CCCCCCC1)C1CCS(=O)(=O)C1 (stereo not drawn) | -6.1 | i | i | 0.688
O=C1/C(=C/c2cccnc2)CC/C1=C\c1cccnc1 | 28.6 | i | i | -0.174
CCn1nnnc1SCC(=O)NCc1ccco1 | -2.2 | i | i | 0.468
O=S1(=O)Cc2cc3ccccc3cc2C1 | 33.2 | i | i | .
CC(NC(=S)NNS(=O)(=O)c1cccc([N+](=O)[O-])c1)c1ccccc1 (stereo not drawn) | . | i | i | .
CN1Cc2cc(C(=O)c3cc(Cl)cc(CSc4ncccn4)c3O)cnc2NC1=O | -3.8 | 7.01* | i | 0.153
O=C(C1=C[C@@H](c2coc3ccccc3c2=O)C[C@@H](OCc2ccc(CO)cc2)O1)N1CCN(Cc2ccccc2)CC1 | -4.5 | i | i | -3.25*
O=C(C1=C[C@H](C2CC2)C[C@H](OCc2ccc(CO)cc2)O1)N1CCN(Cc2ccc3c(c2)OCO3)CC1 | -0.1 | i | -5.26* | -0.558
Cn1c(-c2ccc3c(c2)OCO3)cnc1NCc1cccc(O)c1 | -1.2 | i | i | -0.694
COCCN1C(=O)/C(=C/c2ccc(N3CCCC3)cc2C)SC1=S | 30.0 | i | i | -5.4*
S=c1nc(-c2ccccc2)[nH]c2ccccc12 | 3.6 | i | i | 39.6*
CCC1(c2ccc(Cl)cc2)NC(=S)N(c2ccccc2)N1 (stereo not drawn) | 1.3 | i | i | 22.9*
CCOc1ccc(-n2ccc(=O)c(C(=O)Nc3ccc(S(=O)(=O)Nc4nccs4)cc3)n2)cc1 | . | i | i | .
O=C(CN1CCN(Cc2ccc(F)cc2Cl)C1=O)NCCc1ccccc1 | -4.6 | i | i | .
CC1CN(C(=O)c2cc3cc(Br)ccc3[nH]2)CC(C)O1 (stereo not drawn) | . | i | i | .
CC(C)N1CCC2(CC1)N=C(c1ccc3c(c1)OCO3)CC(c1cc(Cl)ccc1O)N2 (stereo not drawn) | -10.7 | i | -6.89* | -1.56
O=C(NCc1cccs1)c1nc2c(nnn2Cc2ccccc2Cl)c(=O)[nH]1 | 2.1 | i | i | -2.72*
O=C(NC(=S)Nc1nc2ccccc2s1)c1ccco1 | 2.9 | i | i | 36.8*
COc1ccc(S(=O)(=O)N2CCN(CCc3ccccc3)CC2)cc1 | . | i | i | .
Fc1cccc2sc(Nc3nc4cc5c(cc4s3)OCCO5)nc12 | 6.6 | i | i | 10.6*
CC(c1ccco1)N(C(=O)c1ccccc1NS(=O)(=O)c1cc([N+](=O)[O-])ccc1Cl)c1ccccn1 (stereo not drawn) | 0.7 | i | i | 5.4*
O=C(N/N=C/c1ccccc1OC(F)F)c1cc(-c2ccncc2)nc2ccccc12 | 6.7 | i | -6* | -1.27
CN(C)CCCNC(=O)C1CCNCC1 | -5.7 | i | i | 0.92
SMILES | Rad51 HR inh | CHT PAM | CHT inh | Cl transport mod
Nc1nc(-c2ccc3c(c2)CCCC3)c(CC(=O)O)s1 | . | i | i | .
O=C(CCCN1C(=O)/C(=C/c2cccs2)SC1=S)NNC(=O)c1cccnc1 | 41.7* | i | i | -0.0833
CCOC(=O)c1sc(NC(=O)CSc2nccn2C)nc1C | . | i | i | .
O=C(Nc1nc(-c2ccccn2)cs1)c1ccc(Br)s1 | 4.1 | i | i | 38.9*
CCC(CC)COC(=O)C1=C(C)NC(=O)NC1c1ccc2c(c1)OCO2 (stereo not drawn) | . | i | i | .
CC(=O)c1cccc(NC(=S)NC2CC2)c1 | 6.4 | i | i | 0.468
Cc1cc(C)nc(-n2nc(C)cc2Nc2ccccc2)n1 | -0.7 | i | -5.23* | .
CC12CC3CC(C)(C1)CC(C(=O)NC(=S)N1CCCCC1)(C3)C2 | 2.5 | i | i | 10.5*
O=C(Nc1ccc(-c2nc3ccccc3o2)cc1)c1ccc2c(c1)OCO2 | 87.2* | i | i | 0.455
COc1ccc(C(=O)N/N=C/c2ccccc2C(=O)O)cc1OC | 40.8* | i | i | 2.34
Cc1cccc(N(C)S(=O)(=O)c2ccc(-c3cnc(C4CC4)o3)cc2)c1 | . | 7.32* | i | .
Cc1ccc(F)cc1CNC(=O)C1CCC(=O)N(CC2CCCCC2)C1 (stereo not drawn) | . | i | i | .
CC(C)(C)C1CCC(OC(=O)CN2CCCCC2)CC1 (stereo not drawn) | 6.0 | i | i | -0.0545

Assay outcomes deposited in PubChem by several laboratories.
